Data reported in ChEMBL document CHEMBL1141512, “Arylsulfonamide CB2 receptor agonists: SAR and optimization of CB2 selectivity” (Bioorg Med Chem Lett, 2008).

Experiments:
Cannabinoid receptor 2 [1] = target: T1, Cannabinoid receptor 2 (Homo sapiens, UniProt P34972); test: Agonist activity at human CB2 receptor expressed in CHO cells assessed as inhibition of forskolin-stimulated cAMP level; type: functional, cell-based
Method in brief: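 CHO cells expressing human CB2, 5000 cells/well, incubated overnight at 37 °C. Compounds given in stimulation buffer with 1 mM IBMX, 0.25% BSA and 10 µM forskolin for 30 min at 37 °C. Cells lysed and cAMP read by enzyme-fragment kit. Forskolin-stimulated cAMP versus cAMP with 200 nM CP-55940 defines 100%. EC50 from four-parameter logistic fit. Triplicate, at least three runs.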

Cannabinoid receptor 2 [2] = target: T1, Cannabinoid receptor 2; test: Agonist activity at human CB2 receptor expressed in CHO cells assessed as inhibition of forskolin-stimulated cAMP level relative to CP-55940; type: functional, cell-based; parameters: Activity: scale not given: the % may be the effect or the level left
Method in brief: (§1)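 CHO cells stably expressing human CB2 or CB1 were seeded at 5000 cells/well and grown overnight at 37 °C. Compounds were added in stimulation buffer (1 mM IBMX, 0.25% BSA, 10 µM forskolin) for 30 min at 37 °C. cAMP was measured in lysates with a cAMP kit; 100% = forskolin-stimulated cAMP versus level with 200 nM CP-55940. EC50 came from a four-parameter logistic fit; efficacy is relative to CP-55940. Each run was triplicate, at least three times.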

Homo sapiens = species: Homo sapiens; test: Selectivity for human CB2 receptor over human CB1 receptor by cAMP assay; method in brief: as §1
Cannabinoid receptor 1 = Cannabinoid receptor 1 (Homo sapiens, UniProt P21554); test: Displacement of [3H]CP-55940 from human CB1 receptor expressed in HEK cells; type: cell-based, HEK293
Cannabinoid receptor 1, sequence (P21554 whole entry): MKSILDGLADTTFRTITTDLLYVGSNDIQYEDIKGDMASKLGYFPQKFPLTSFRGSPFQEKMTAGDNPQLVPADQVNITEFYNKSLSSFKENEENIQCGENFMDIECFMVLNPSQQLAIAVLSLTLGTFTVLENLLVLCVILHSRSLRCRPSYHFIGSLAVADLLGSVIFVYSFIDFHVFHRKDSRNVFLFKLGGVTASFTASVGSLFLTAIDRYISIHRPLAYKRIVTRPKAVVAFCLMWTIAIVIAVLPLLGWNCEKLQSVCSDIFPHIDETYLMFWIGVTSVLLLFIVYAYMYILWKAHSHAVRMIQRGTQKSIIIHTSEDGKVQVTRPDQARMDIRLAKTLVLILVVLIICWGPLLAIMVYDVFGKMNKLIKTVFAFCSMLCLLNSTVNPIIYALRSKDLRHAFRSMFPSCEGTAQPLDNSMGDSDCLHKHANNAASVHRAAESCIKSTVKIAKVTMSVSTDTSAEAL
Method in brief: (§2)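 SPA binding with HEK membranes expressing human CB1 (2.5 µg/well) or CB2 (2 µg/well) on poly-L-lysine beads. Buffer: 50 mM Tris pH 7.5, 2.5 mM EDTA, 5 mM MgCl2, 0.8% fatty-acid-free BSA. Compounds at 1e-5 to 1e-10 M. [3H]-CP-55940 final 2.5 nM (CB1) or 4 nM (CB2). IC50 from four-parameter logistic fit, converted to Ki by Cheng-Prusoff.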

Cannabinoid receptor 2 [3] = target: T1, Cannabinoid receptor 2; test: Displacement of [3H]CP-55940 from human CB2 receptor expressed in HEK cells; type: cell-based, HEK293; method in brief: as §2

T1 sequence (P34972 whole entry, the tested form may be a part): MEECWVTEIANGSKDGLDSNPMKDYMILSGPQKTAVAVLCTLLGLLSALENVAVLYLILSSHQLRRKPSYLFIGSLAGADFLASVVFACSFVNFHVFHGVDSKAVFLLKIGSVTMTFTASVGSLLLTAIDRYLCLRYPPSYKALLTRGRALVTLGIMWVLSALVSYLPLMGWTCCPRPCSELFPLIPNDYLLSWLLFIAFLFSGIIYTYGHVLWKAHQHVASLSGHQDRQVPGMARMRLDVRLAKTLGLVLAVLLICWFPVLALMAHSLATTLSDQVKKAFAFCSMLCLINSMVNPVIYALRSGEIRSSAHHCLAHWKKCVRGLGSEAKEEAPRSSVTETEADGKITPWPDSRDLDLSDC

SMILES	EC50 (Cannabinoid receptor 2 [1]) [nM]	Activity (Cannabinoid receptor 2 [2]) [%]	Selectivity ratio (Homo sapiens)	Emax (Cannabinoid receptor 2 [2]) [%]	Ki (Cannabinoid receptor 1) [nM]	Ki (Cannabinoid receptor 2 [3]) [nM]
Cc1ccc(C(=O)N2CC[C@@H]3CCCC[C@H]3C2)cc1S(=O)(=O)N1CCCCC1 (relative stereo)	1	93	6890			
O=C(NC1CCCCC1)c1ccc(Cl)c(S(=O)(=O)N2CCCC2)c1	3	74	85			
Cc1ccc(C(=O)N2CCC3CCCCC3C2)cc1S(=O)(=O)N1CCC(O)CC1 (stereo not drawn)	215	86	37			
CC(C)c1ccc(C(=O)NC2CCCCC2)cc1S(=O)(=O)N1CCCC1	4	86	60			
Cc1ccc(C(=O)N2CCC3CCCCC3C2)cc1S(=O)(=O)N1CCCCC1 (stereo not drawn)	1.5	95	4330			
Cc1ccc(C(=O)N2CCC3CCCCC3C2)cc1S(=O)(=O)N1CCN(C(C)C)CC1 (stereo not drawn)	588	45				
O=C(c1ccc(C2CCCCC2)c(S(=O)(=O)N2CCCC2)c1)N1CCC2CCCCC2C1 (stereo not drawn)	> 20000					
Cc1ccc(C(=O)N(C)c2ccccc2Cl)cc1S(=O)(=O)N1CCCCC1	> 20000					
Cc1ccc(C(=O)Nc2ccccc2)cc1S(=O)(=O)N1CCCCC1	139	74	6			
Cc1ccc(C(=O)Nc2ccc(Cl)cc2)cc1S(=O)(=O)N1CCCCC1	14100	117				
Cc1ccc(C(=O)NC2CCCCC2)cc1S(=O)(=O)N1CCCC1	21	81	181			
COc1ccccc1NC(=O)c1ccc(C)c(S(=O)(=O)N2CCCCC2)c1	21	91	9			
Cc1ccc(C(=O)N2CCCCC2)cc1S(=O)(=O)N1CCCCC1	82		> 240	85		
Cc1ccc(C(=O)Nc2nccc3ccccc23)cc1S(=O)(=O)N1CCCCC1	1	98	25			
Cc1ccc(C(=O)N2CCC3CCCCC3C2)cc1S(=O)(=O)N1CCCCCC1 (stereo not drawn)	2	100	3280			
Cc1ccc(C(=O)Nc2ccccc2S(C)(=O)=O)cc1S(=O)(=O)N1CCCCC1	6	96	66			
Cc1ccc(C(=O)N2CCC3CCCCC3C2)cc1S(=O)(=O)N1CCS(=O)(=O)CC1 (stereo not drawn)	2	99	7740			
Cc1ccc(C(=O)NC2(C)CCCCC2)cc1S(=O)(=O)N1CCCCC1	18	58				
O=C(NC1CCCCC1)c1cccc(S(=O)(=O)N2CCCC2)c1	> 20000					
Cc1ccc(C(=O)N2CCC3CCCCC3C2)cc1S(=O)(=O)N1CCC1 (stereo not drawn)	13	94	> 1500			
O=C(c1ccc(Cl)c(S(=O)(=O)N2CCCC2)c1)N1CC[C@@H]2CCCC[C@H]2C1 (relative stereo)	3	89	3770			
COc1ccc2c(c1)c(CCN1CCOCC1)c(C)n2C(=O)c1cccc(Cl)c1Cl	0.65	44				

SMILES	EC50 (Cannabinoid receptor 2 [1]) [nM]	Activity (Cannabinoid receptor 2 [2]) [%]	Selectivity ratio (Homo sapiens)	Emax (Cannabinoid receptor 2 [2]) [%]	Ki (Cannabinoid receptor 1) [nM]	Ki (Cannabinoid receptor 2 [3]) [nM]
Cc1ccccc1NC(=O)c1ccc(C)c(S(=O)(=O)N2CCCCC2)c1	154	76	1.5			
Cc1ccc(C(=O)Nc2cccc3cccnc23)cc1S(=O)(=O)N1CCCCC1	4	100	7			
O=C(c1ccc(Cl)c(S(=O)(=O)N2CCCC2)c1)N1CCC2CCCCC2C1 (stereo not drawn)	4	93	520			
CC(C)c1ccc(C(=O)N2CCC3CCCCC3C2)cc1S(=O)(=O)N1CCCC1 (stereo not drawn)	0.4	101	2860			
Cc1ccc(C(=O)N2CCC3CCCCC3C2)cc1S(=O)(=O)Nc1ccccc1 (stereo not drawn)	> 20000					
Cc1ccc(C(=O)Nc2ccc3ccccc3n2)cc1S(=O)(=O)N1CCCCC1	195	45				
Cc1ccc(C(=O)Nc2ccccc2C(F)(F)F)cc1S(=O)(=O)N1CCCCC1	2	92	96			
Cc1ccc(C(=O)N2CCC3CCCCC3C2)cc1S(=O)(=O)N1CCOCC1 (stereo not drawn)	5	104	2640			
Cc1ccc(C(=O)Nc2cccc(Cl)c2)cc1S(=O)(=O)N1CCCCC1	27	80	31			
Cc1ccc(C(=O)Nc2ccccc2Cl)cc1S(=O)(=O)N1CCCCC1	5	89	13			
Cc1ccc(C(=O)NC2CCCCC2)cc1S(=O)(=O)N1CCCCC1	14	86	24			
O=C(NCC1CCOCC1)c1cnc(Nc2ccc(Cl)cc2Cl)nc1C(F)(F)F		95	> 470			
Cc1ccc(C(=O)N[C@@H](C)C2CCCCC2)cc1S(=O)(=O)N1CCCCC1	5	73	2			
O=C(c1cccc(S(=O)(=O)N2CCCC2)c1)N1CC[C@@H]2CCCC[C@H]2C1 (relative stereo)	> 20000					
Cc1ccc(C(=O)N2CCCC3CCCCC32)cc1S(=O)(=O)N1CCCCC1 (stereo not drawn)	6	82	94			
Cc1ccc(C(=O)N(C)C2CCCCC2)cc1S(=O)(=O)N1CCCCC1	119	86	38			
Cc1ccc(C(=O)N2CCC3CCCCC3C2)cc1S(=O)(=O)N1CCSCC1 (stereo not drawn)	1	90	3250			
Cc1ccc(C(=O)Oc2cccc3cccnc23)cc1S(=O)(=O)N1CCCCC1	< 1	99	1		3	4
Cc1ccc(C(=O)N[C@H](C)C2CCCCC2)cc1S(=O)(=O)N1CCCCC1	18	85	45			
Cc1ccc(C(=O)N2CCC3CCCCC3C2)cc1S(=O)(=O)NCC(C)C (stereo not drawn)	14	96	939			
Cc1ccc(C(=O)N2CCC3CCCCC3C2)cc1S(=O)(=O)NC(C)C (stereo not drawn)	2280	101	0.1			
Cc1ccc(C(=O)N2CCC3CCCCC3C2)cc1S(=O)(=O)N1CCCC1 (stereo not drawn)	4	94	2240			
